# Only some compounds are listed: those with a hit (about 1.8% of all), similar ones and a draw of the others.
# Jurkat NFkB inh – inhibitors of induced NF-kB luciferase reporter, primary screen, TCR NF-kB activation inhibitor project, cell-based, luminescence, uHTS | inhibition, % at 4 µM | 330,000 compounds, 0.53% hits | Jurkat, PMA/ionomycin-induced NF-kB luciferase reporter | AID 435003, 2010; in the data active = inhibition above about 50%
# 697 NFkB inh – inhibitors of PMA/ionomycin-induced NF-kB reporter, 697 cells, primary screen, B-cell NF-kB inhibitor project, cell-based, luminescence, uHTS; inhibition, % at 4 µM; 330,000 compounds, 0.33% hits; AID 435022, 2010; 697 B-cell NF-kB luciferase reporter, 16 h; in the data active = inhibition above about 35%
# NR2E3 ag-1 – inhibitors of NR2E3-RetCOR corepressor binding, primary screen, NR2E3 agonist project, biochemical, TR-FRET, GST-NR2E3, biotin-RetCOR | inhibition of corepressor binding, % at 4.78 µM | 320,000 compounds, 0.12% hits | Photoreceptor-specific nuclear receptor (Homo sapiens), Q9Y5X4 | 1536-well;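 active = percent inhibition above the cutoff of mean plus 3 SD of all tested compounds, set per screening campaign, cut at about 20% in these data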;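 note: 0% = DMSO wells and 100% = biotin wells as full block of FRET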
#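 Assay system: NR2E3–RetCOR corepressor complex. Quantity: 1.35 nM GST-NR2E3. Buffer or medium: pH 7.5 Tris-based buffer. Reagent: biotinylated RetCOR corepressor at 7 nM final. Schedule: 5 h at 4 °C. Detection: TR-FRET, emission read at 617 and 671 nm. Replicates: one well per compound, singlicate testing.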
# Gli-Sufu block – Gli-Sufu pathway antagonists, primary screen, luciferase luminescence, Sufu-KO-LIGHT cells, uHTS. Sufu-KO-LIGHT fibroblasts, Gli luciferase reporter luminescence. inhibition, % at 5 µM. AID 588413, 2011. 340,000 compounds, 0.74% hits;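 active = inhibition above about 55%, limit read from the data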;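 note: 0% = DMSO-treated cells and 100% = wells with medium but no cells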
# GalR3 antag – GalR3 antagonists in HEK293 cells, primary screen, cell-based, fluorescence readout; Galanin receptor type 3 (Homo sapiens), O60755; HEK293 GalR3-CNG cAMP membrane potential fluorescence; galR3 body fused to GalR1 C-terminus; inhibition, % at 3 µM; 360,000 compounds, 0.44% hits; AID 651719, 2012;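 active = inhibition above the screen-wide average plus 3 SD, cut at about 13% in these data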;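 note: forskolin and galanin both at EC90 stimulate the cells; cAMP rise reported by CNG channel membrane potential dye signal; 0% = forskolin plus galanin with DMSO and 100% = forskolin alone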
# Target sequence (O60755 1-299 limits assumed): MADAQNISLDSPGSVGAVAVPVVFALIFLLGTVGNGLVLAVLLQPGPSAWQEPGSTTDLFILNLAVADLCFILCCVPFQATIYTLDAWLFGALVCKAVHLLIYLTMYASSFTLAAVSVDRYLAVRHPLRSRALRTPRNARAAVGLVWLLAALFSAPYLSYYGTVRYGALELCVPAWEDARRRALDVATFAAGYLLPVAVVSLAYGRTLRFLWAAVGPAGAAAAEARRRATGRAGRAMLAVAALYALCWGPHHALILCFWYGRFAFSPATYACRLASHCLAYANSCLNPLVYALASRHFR
# NR2E3 ag-2 – NR2E3 agonists in two-hybrid cells, primary screen, cell-based, luminescence, CHO-S, Gal4-NCOR/VP16-NR2E3; inhibition of corepressor binding, % at 3.98 µM; AID 602229, 2012; luciferase; 360,000 compounds, 0.35% hits;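 active = inhibition above the mean of all tested compounds plus 3 SD, cut at about 70% in these data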;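 note: 0% = DMSO with NR2E3 transfected cells and 100% = cells lacking NR2E3 construct; higher means lower luciferase signal from less NR2E3 corepressor binding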
# NR2E3 ag confirm – NR2E3 agonist confirmation in cells, cell-based, luminescence, CHO-S two-hybrid; shares compounds with NR2E3 ag-2; CHO-S mammalian two-hybrid NR2E3-NCOR, luciferase luminescence; inhibition, % at 3.98 µM; 2,300 compounds, 51% hits; AID 624378, 2012;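 active = average inhibition above a cutoff equal to the mean inhibition of all tested compounds plus one SD, cut at about 70% in these data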;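 note: 0% = DMSO in NR2E3 cells and 100% = DMSO in cells lacking NR2E3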
# GAL4-VP16 luc – GAL4-VP16 reporter modulators, confirmation, counter-screen for NR2E3 agonist project, cell-based, luminescence, CHO-S, high throughput | CHO-S GAL4-VP16 luciferase reporter | inhibition, % at 3.98 µM | 2,300 compounds, 29% hits | shares compounds with NR2E3 ag-2;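 active = mean inhibition above a cutoff equal to the average over all tested compounds plus one standard deviation, cut at about 70% in these data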;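 note: luciferase from a UAS reporter driven by GAL4-VP16 transactivation; 0% = DMSO with VP16-transfected cells and 100% = DMSO with cells lacking VP16; higher means less reporter light so more repression of VP16 activity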
# * = called active by the depositor; / = no result shown.
SMILES,Jurkat NFkB inh,697 NFkB inh,NR2E3 ag-1,Gli-Sufu block,GalR3 antag,NR2E3 ag-2,NR2E3 ag confirm,GAL4-VP16 luc
CC(=O)c1ccc(S(=O)(=O)N(C)C(C)CCc2ccco2)cc1 (stereo not drawn),-25,-15,/,-1,-11,-34,/,/
CCOC(=O)c1cnc(SCC(=O)Nc2cc(OC)ccc2OC)nc1N,11,-25,2,40,-8,69,45,67
CCc1ccc(CN(C)C(=O)c2cc(COc3ccc(-n4cncn4)cc3)on2)cc1,-6,-13,2,10,-3,80*,43,44
Cc1cc(OCC(=O)Nc2cccnc2)c2c(C)c(C)c(=O)oc2c1,1,20,-57,8,-9,-2,/,/
CCCCc1c(-c2ccccc2OC)ncn1Cc1ccc(F)cc1F,/,/,/,/,-2,/,/,/
Cc1ccc([C@H]2C[C@]34CN(Cc5ccccc5)S(=O)(=O)[C@H]3C[C@H]2O4)cc1,/,/,/,/,-2,/,/,/
CC1c2cc3c(cc2CCN1C(=O)c1ccc(C(F)(F)F)cc1)OCCCO3 (stereo not drawn),1,2,-2,42,1,59,21,39
N=C1SCC(=O)N1c1ncc(Cc2cccc(Cl)c2)s1,/,/,/,-5,7,100*,97*,42
Cn1nnnc1Sc1ncnc2scc(-c3ccccc3C(F)(F)F)c12,-27,-60,1,28,1,58,45,50
Cc1nn(C)cc1C(C)NC(=O)c1cc(COc2cccc3cnccc23)on1 (stereo not drawn),3,-44,-1,28,-4,69,-8,32
Nc1ccc(NC(=O)c2cccs2)cc1,-11,-7,-1,-13,-3,-22,/,/
Cc1csc(NC(=O)c2ccc(OCC3CCCO3)cc2)n1 (stereo not drawn),-80,29,0,-68,-6,-92,/,/
CCOC(=O)[C@]12CCCC=C1N(Cc1ccco1)C(=O)[C@H](CC(=O)N1CCC(c3ccccc3)CC1)C2,/,/,/,/,-7,-27,/,/
O=C1c2cc([N+](=O)[O-])ccc2-c2cc(Br)c(N=C(NO)C(F)(F)F)cc21,/,/,/,5,-3,101*,97*,61
CN=c1scc(C)n1/N=C/c1ccc(O)cc1,-101,-129,-6,7,0,-72,/,/
CCCCCc1c(-c2ccccc2OC)ncn1CCc1ccccc1OC,/,/,/,/,-7,66,62,30
O=C(Nc1ccc(N2CCN(C(=O)c3ccccc3)CC2)cc1)c1ccc2c(c1)OCO2,-13,-33,1,20,-8,66,85*,46
COc1ccc(S(=O)(=O)Nc2ccc3c(c2)C(=O)N([C@H](C)CO)C[C@H](C)[C@H](CN(C)C(=O)Nc2ccc(F)cc2)OCCCC[C@@H](C)O3)cc1,/,/,/,/,-4,/,/,/
OCCCNc1ncnc2sc(-c3ccccc3)cc12,-28,-16,1,-8,-4,23,/,/
NNC(=O)c1nc2ccccc2s1,/,/,/,/,-5,-76,/,/
CC1=CC(C)(C)N2C(=O)C3(NCCc4c3[nH]c3ccccc43)c3cc(C)cc1c32 (stereo not drawn),4,8,-1,-7,-7,57,12,6
CCn1c(=O)cc(SCC(=O)Nc2ccc(C)cn2)c2ccccc21,15,16,-5,-218,-4,74*,95*,17
Cc1ccc2nc(SCC(=O)Nc3ccc(F)cc3)nc(=O)n2c1,4,9,-2,-5,1,-8,/,/
Cc1ccc(NC(=O)C2(C)CCN2C(=O)Cc2ccc(-c3ccccc3)cc2)cc1 (stereo not drawn),/,/,/,/,-7,69,88*,68
Cc1nc(SCC(=O)Nc2ccc(CN3CCCC3)cc2)c2c(C)c(C)sc2n1,-4,-17,-2,36,-6,8,/,/
SMILES,Jurkat NFkB inh,697 NFkB inh,NR2E3 ag-1,Gli-Sufu block,GalR3 antag,NR2E3 ag-2,NR2E3 ag confirm,GAL4-VP16 luc
CN(c1ccc(C(=O)N2CCN(Cc3ccccc3)CC2)cc1)S(=O)(=O)c1ccc(Cl)cc1,-4,1,-1,25,-6,19,/,/
C/C(=N\NC(=O)c1ccccc1-n1cccc1)c1ccccn1,/,/,/,/,2,-10,/,/
FC(F)(F)c1ccccc1-n1c(-c2ccco2)n[nH]c1=S,0,-43,0,8,-8,63,20,3
CCOc1ccc(CCNC(=O)COC(=O)Cc2ccc(F)cc2)cc1OCC,-5,-24,2,-2,-1,59,22,13
CCc1ccccc1Nc1nn2c(=O)c3ccc(C(=O)NCc4ccccn4)cc3nc2s1,11,34,2,6,-9,71*,76*,34
NC(=S)N=Nc1c(O)n(CCCl)c2ccc(Cl)cc12,-4,27,5,12,-3,50,33,7
Cc1cc(=O)[nH]c(SCC(=O)Nc2ccc(Br)cc2)c1C#N,2,-5,-3,-5,-4,78*,98*,90*
c1ccc(-n2cnnc2SCc2cn3ccsc3n2)cc1,-2,-1,3,2,-3,6,/,/
Cc1ccc(C(=O)C2CCN(C(=O)c3ccc(C)cc3)CC2)cc1,20,9,-2,42,-10,55,32,27
Cc1ccc(NC(=O)c2cc(C)n(-c3ccccc3)c2C)cc1,29,-212,-1,46,-4,59,37,-34
C=CCN=C1NN=C(c2cc(C)n(CC=C)c2C)CS1,-33,-62,-1,71*,0,55,55,32
N=C1SCC(=O)N1c1ncc(Cc2ccccc2Cl)s1,/,/,/,13,-3,100*,90*,26
O=C(OCc1ccccc1)N1CCC2CC1c1ccc(N3CCN(Cc4ccccc4)CC3)cc12 (stereo not drawn),/,/,/,/,-6,/,/,/
CN(C[C@H](Cc1ccccc1)N(C[C@@H](Cc1cccc2ccccc12)N(CCc1ccccc1)N=O)N=O)N=O,-2,0,0,4,-4,10,/,/

# Assay outcomes: PubChem, several laboratories
